# Test results: ChEMBL document CHEMBL1129065, “Longimicins A-D: novel bioactive acetogenins from Asimina longifolia (annonaceae) and structure-activity relationships of asimicin type of annonaceous acetogenins” (1996)
# How the values were obtained:
# Assay type in all cases: functional
# [1] = test system: Artemia; assay: Lethal concentration required against bioactivity using brine shrimp lethality test
# [2] = test system: MIA PaCa-2; assay: Cytotoxicity concentration against human pancreatic carcinoma PaCa-2 cell line; details: read-out: ED50 (the source's name)
# Method in brief: (§1)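 7-day MTT cytotoxicity assay in human tumor cells, run at the Purdue Cancer Center cell culture lab under standard protocols. Samples serially diluted and each concentration tested in duplicate. ED50 calculated from the averaged values per concentration. Adriamycin included as positive control in every experiment.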
# [3] = test system: PC-3; assay: Cytotoxicity concentration against human prostate […] PC-3 cell line; details: read-out: ED50 (the source's name); method in brief: as §1
# [4] = test system: A549; assay: Cytotoxicity concentration against human lung carcinoma A-549 cell line; details: read-out: ED50 (the source's name); method in brief: as §1
# [5] = test system: MCF7; assay: Cytotoxicity concentration against human breast carcinoma MCF-7 cell line; details: read-out: ED50 (the source's name); method in brief: as §1
# [6] = test system: Culicidae; assay: Lethal concentration required against bioactivity using yellow fever mosquito larvae assay
# [7] = test system: HT-29; assay: Cytotoxicity concentration against human colon […] HT-29 cell line; details: read-out: ED50 (the source's name); method in brief: as §1
# [8] = test system: A498; assay: Cytotoxicity concentration against human kidney carcinoma A-498 cell line; details: read-out: ED50 (the source's name); method in brief: as §1
Compound,LC50 [1] [µg/mL],EC50 [2] [µg/mL],EC50 [3] [µg/mL],EC50 [4] [µg/mL],EC50 [5] [µg/mL],LC50 [6] [µg/mL],EC50 [7] [µg/mL],EC50 [8] [µg/mL]
CCCCCCCCCCCCCC[C@@H](O)[C@H]1CC[C@H]([C@H]2CC[C@H]([C@H](O)CCCCCC[C@@H](O)CC3=C[C@H](C)OC3=O)O2)O1,18.7,0.0173,0.0701,0.295,0.889,141,0.525,0.544
CCCCCCCCCCCC[C@@H](O)[C@H]1CC[C@H]([C@H]2CC[C@H]([C@H](O)CC[C@H](O)CCCCCCCC3=C[C@H](C)OC3=O)O2)O1,4.58,–,0.000242,0.000493,0.215,8.29,0.0116,0.0353
CCCCCCCCCCCCCC[C@@H](O)[C@H]1CC[C@H]([C@H]2CC[C@H]([C@H](O)CCCC[C@@H](O)CC3=C[C@H](C)OC3=O)O2)O1,9.42,1.09,2.96,0.455,0.088,75.7,1,0.127
COc1cccc2c1C(=O)c1c(O)c3c(c(O)c1C2=O)C[C@@](O)(C(=O)CO)C[C@@H]3O[C@H]1C[C@H](N)[C@H](O)[C@H](C)O1 [DOXORUBICIN],0.26,0.034,0.287,0.0262,0.194,–,0.0494,0.0663
CCCCCCCCCCCC[C@@H](O)[C@H]1CC[C@H]([C@H]2CC[C@H]([C@H](O)CCCCCC[C@@H](O)CC3=C[C@H](C)OC3=O)O2)O1,7.34,0.0792,2.2,0.143,0.0154,30.4,0.00332,0.064
CCCCCCC[C@H]1CC[C@H](CCCC[C@@H](O)[C@H]2CC[C@H](CCC[C@H](O)[C@@H](O)CCCCCCCC3=C[C@H](C)OC3=O)O2)O1 [ASIMIN],0.0046,–,–,–,–,–,–,–
CCCCCCCCCC[C@@H](O)[C@H]1CC[C@H]([C@H]2CC[C@H]([C@H](O)CCCCCCCC[C@@H](O)CC3=C[C@H](C)OC3=O)O2)O1 [PARVIFLORIN],0.088,–,–,–,1.72,–,0.549,–
CCCCCCCCCCC(O)C1CCC(C2CCC(C(O)CCCCCCCC[C@H](O)CC3=C[C@@H](C)OC3=O)O2)O1 (stereo partly specified) [ASIMICIN],0.026,–,–,0.00843,0.852,3.04,–,–
